Entries after “also recorded” stand apart in the source; their conditions may differ. Like-named read-outs stand apart in the source and are kept apart here.
Key:
[1] = cited from earlier work
calneuron 1 (Caln1) = assay: Yeast two-hybrid; type: binding, mouse; details: LexA and VP16 fusions, lacZ reporter, X-gal
How it was run: (§1)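 Mouse coding sequences (from brain cDNA) were cloned as galactose-inducible LexA and VP16 fusions and co-transformed into S260 yeast, selected on glucose Trp−/Ura− plates. Colonies on filters were switched to galactose for induction, then assayed for lacZ with X-gal. Autoactivation was checked against LexA/VP16 control vectors. Blue within 1 h was scored positive; blue at 2–4 h was scored weak.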

CaM = details: ref Putkey et al., 2008; cited from earlier work
calmodulin-Sepharose = assay: CaM-Sepharose pulldown of Myc-tagged proteins expressed in COS-7 cells; type: binding; details: for CaM-Sepharose pulldown, calcium-replete: 5mM CaCl2; for CaM-Sepharose pulldown, calcium-replete / CaM-Sepharose pulldown, calcium-poor: TX-buffer pH 6.9, overnight at 4°C, anti-Myc western blot; for calcium dependence of CaM binding / overall CaM binding: 5mM CaCl2 or 5mM EGTA, summary in Discussion; for CaM-Sepharose pulldown, calcium-poor: 5mM EGTA
How it was run: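 Myc-tagged mouse constructs (from brain cDNA) were expressed in COS-7 cells, grown in DMEM/10% FBS at 37°C and transfected at 80% confluency with 3 μg plasmid. After 48 h, cells were lysed 30 min at 4°C in TX-buffer (50 mM Tris-HCl pH 6.9, 0.5% Triton X-100, protease inhibitors). Cleared lysate was incubated overnight at 4°C with CaM-Sepharose, then washed 3× and detected by SDS-PAGE/anti-Myc (9E10) western blot with ECL.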

[2] = system: calmodulin-like 4 (Calml4); assay: Yeast two-hybrid; type: binding, mouse; details: LexA and VP16 fusions, lacZ reporter, X-gal
How it was run: as §1

centrin 2 (Cetn2) = assay: Yeast two-hybrid; type: binding, mouse; details: LexA and VP16 fusions, lacZ reporter, X-gal
How it was run: as §1

calcineurin B (CnB) = assay: Yeast two-hybrid; type: binding, mouse; details: LexA and VP16 fusions, lacZ reporter, X-gal
How it was run: as §1

Substance	structure in solution ([1]; NMR and circular dichroism, ref Dickerson, 2004, Dickerson et al., 2006, Kleerekoper and Putkey, 2009)	interaction with Caln1 in Y2H (calneuron 1 (Caln1))	role of acidic region (EEFDIDMDAPETE) in CaM binding (CaM)	CaM-Sepharose pulldown, calcium-replete (calmodulin-Sepharose)	calcium dependence of CaM binding / overall CaM binding (calmodulin-Sepharose)	CaM-Sepharose pulldown, calcium-poor (calmodulin-Sepharose)	interaction with Calml4 in Y2H [2]	interaction with Cetn2 in Y2H (centrin 2 (Cetn2))	interaction with CnB in Y2H (calcineurin B (CnB))	structure in solution ([1]; ref Cui et al., 2003, Ran et al.)
PEP-19: calmodulin binding IQ motif protein, 62 amino acids	disordered in solution although it has a propensity to helix formation	no binding was detected	dispensable for CaM binding	associate weakly in high calcium; also recorded: interacted weakly or not at all with CaM-Sepharose under calcium-replete conditions	binds preferentially to calcium-free CaM	bind to CaM-Sepharose in calcium-poor (Eg) conditions; also recorded: bind CaM in low calcium conditions	no binding was detected	no binding was detected	no binding was detected	
neurogranin: calpacitin IQ motif protein, 78 amino acids		no binding was detected		associate weakly in high calcium	strong CaM binder	bind to CaM-Sepharose in calcium-poor (Eg) conditions; also recorded: bind CaM in low calcium conditions	no binding was detected	no binding was detected	no binding was detected	disordered in solution

From publication PMC3371134 (Journal of Neurochemistry, 2012)
